Results on 18 compounds are retold here after ChEMBL document CHEMBL1129945, “New 2-piperazinylbenzimidazole derivatives as 5-HT3 antagonists. Synthesis and pharmacological evaluation” (J Med Chem, 1997).

The target in assay [1] is T1, 5-hydroxytryptamine receptor 1A (Rattus norvegicus, UniProt P19327).
T1 sequence (P19327 whole entry): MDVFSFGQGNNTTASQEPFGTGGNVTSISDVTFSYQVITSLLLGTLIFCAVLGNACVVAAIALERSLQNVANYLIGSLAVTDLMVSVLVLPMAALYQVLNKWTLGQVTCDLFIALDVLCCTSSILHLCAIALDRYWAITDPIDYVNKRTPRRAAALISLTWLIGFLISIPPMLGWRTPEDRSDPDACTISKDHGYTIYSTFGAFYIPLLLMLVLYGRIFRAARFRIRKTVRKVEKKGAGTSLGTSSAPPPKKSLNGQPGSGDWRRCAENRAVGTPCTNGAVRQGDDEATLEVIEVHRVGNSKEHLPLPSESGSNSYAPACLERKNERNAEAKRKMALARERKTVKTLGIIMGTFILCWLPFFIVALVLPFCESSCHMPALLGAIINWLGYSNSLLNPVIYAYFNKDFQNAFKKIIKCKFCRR
Put plainly: In vitro by displacement of [3H]8-OH-DPAT from 5-hydroxytryptamine 1A receptor on rat cortical membrane. Summed up: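 Cerebral cortex membranes from adult male Wistar rats (220-280 g) in 50 mM Tris-HCl with 4 mM CaCl2, 0.1% ascorbate and 10 µM pargyline. [3H]8-OH-DPAT at 1.5 nM final. Nonspecific binding with 10 µM 5-HT. Incubation 30 min at 37 °C. Triplicate, 10-12 concentrations, two experiments. IC50 and Ki calculated.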

Assay [2] has as its target 5-hydroxytryptamine receptor 2A (Rattus norvegicus, UniProt P14842). In words: Binding affinity was evaluated in vitro by displacement of [3H]ketanserin from 5-hydroxytryptamine 2A receptor on rat cortical membrane. Summed up: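 Prefrontal cortex membranes from adult male Wistar rats (220-280 g), final dilution 1:60 wt/vol in 50 mM Tris-HCl. Displacer added in Tris-HCl with 10% ethanol. [3H]ketanserin at 0.8 nM final. Nonspecific binding with 1 µM methysergide. Triplicate competition, 10-12 displacer concentrations, two separate experiments. Filtration and scintillation counting. IC50 and Ki calculated.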
Background: In a radioligand displacement assay an active substance lowers the binding of a labelled ligand.

Assay [3] has as its target 5-hydroxytryptamine receptor 4 (Cavia porcellus, UniProt O70528). In words: In vitro by displacement of [3H]GR-113808 from 5-hydroxytryptamine 4 receptor on guinea pig striatal membrane. On the set-up: species or system Striatum. An outline of the steps:
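Striatal membranes from male Dunkin-Hartley guinea pigs (350-400 g) in 50 mM Hepes pH 7.4, 800-900 µg protein. Nonspecific binding with 10 µM 5-HT. Incubation 30 min at 25 °C, then filtration and scintillation counting. Triplicate, 10-12 concentrations, two experiments. IC50 and Ki calculated.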

In assay [4] the target is T2, Serotonin 3 (5-HT3) receptor (Rattus norvegicus, UniProt P35563+Q9JJ16).
T2 sequence (P35563 whole entry): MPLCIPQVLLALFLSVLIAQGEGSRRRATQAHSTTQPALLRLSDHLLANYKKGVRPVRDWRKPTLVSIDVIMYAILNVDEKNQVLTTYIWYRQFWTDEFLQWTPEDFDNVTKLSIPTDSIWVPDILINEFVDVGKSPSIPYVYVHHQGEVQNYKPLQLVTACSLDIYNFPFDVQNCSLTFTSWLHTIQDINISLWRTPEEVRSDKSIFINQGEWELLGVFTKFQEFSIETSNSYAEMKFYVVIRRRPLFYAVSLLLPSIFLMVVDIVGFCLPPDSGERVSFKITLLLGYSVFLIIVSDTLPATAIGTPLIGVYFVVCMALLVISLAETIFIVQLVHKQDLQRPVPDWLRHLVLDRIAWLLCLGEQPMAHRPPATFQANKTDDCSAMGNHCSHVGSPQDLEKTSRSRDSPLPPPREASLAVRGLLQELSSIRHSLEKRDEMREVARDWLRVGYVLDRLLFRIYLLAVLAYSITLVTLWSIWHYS
T2 sequence (Q9JJ16 whole entry): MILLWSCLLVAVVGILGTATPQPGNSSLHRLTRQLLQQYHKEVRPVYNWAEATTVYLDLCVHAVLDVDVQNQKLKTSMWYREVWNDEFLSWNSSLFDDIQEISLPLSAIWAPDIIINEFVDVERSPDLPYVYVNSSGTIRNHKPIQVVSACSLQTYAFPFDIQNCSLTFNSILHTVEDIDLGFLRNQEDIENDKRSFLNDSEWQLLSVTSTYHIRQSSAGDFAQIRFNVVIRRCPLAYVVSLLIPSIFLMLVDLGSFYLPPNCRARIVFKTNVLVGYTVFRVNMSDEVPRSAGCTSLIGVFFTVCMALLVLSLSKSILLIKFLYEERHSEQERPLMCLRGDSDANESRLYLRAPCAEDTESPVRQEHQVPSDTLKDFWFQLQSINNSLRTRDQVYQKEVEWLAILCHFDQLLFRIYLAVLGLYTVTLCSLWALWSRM
Put plainly: In vitro by displacement of [3H]LY-278584 from 5-hydroxytryptamine 3 receptor on rat entorhinal cortex. An outline of the steps:
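Entorhinal cortex membranes from male Wistar rats (220-280 g), 500-600 µg protein, in 50 mM Tris-HCl with 5 mM CaCl2, 0.1% ascorbate and 10 µM pargyline. Nonspecific binding with 10 µM 5-HT. Incubation 30 min at 25 °C. Triplicate, 10-12 concentrations, two experiments. IC50 and Ki calculated.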

The test system of assay [5] is Rattus norvegicus. In words: In vivo effective dose against Bezold-Jarisch reflex evoked by 5-HT in urethane-anesthetized rats. The class given is functional. An outline of the steps:
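Bradycardia induced by iv bolus of 5-HT 30 µg/kg. Antagonist or saline given iv (1 mL/kg) after recovery, and 5-HT challenge repeated 5 min later. Heart rate taken from the carotid pressure signal. ED50 in µg/kg iv by linear regression from 3-5 doses, 4-5 rats per dose.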

Assay [6] has as its target D(2) dopamine receptor (Rattus norvegicus, UniProt P61169). In words: In vitro by displacement of [3H]raclopride from Dopamine receptor D2 on rat striatal membrane. The arrangement: species or system Striatum.

Each structure is given as a SMILES string.

Chain of 5-hydroxytryptamine receptor 2A (P14842 whole entry): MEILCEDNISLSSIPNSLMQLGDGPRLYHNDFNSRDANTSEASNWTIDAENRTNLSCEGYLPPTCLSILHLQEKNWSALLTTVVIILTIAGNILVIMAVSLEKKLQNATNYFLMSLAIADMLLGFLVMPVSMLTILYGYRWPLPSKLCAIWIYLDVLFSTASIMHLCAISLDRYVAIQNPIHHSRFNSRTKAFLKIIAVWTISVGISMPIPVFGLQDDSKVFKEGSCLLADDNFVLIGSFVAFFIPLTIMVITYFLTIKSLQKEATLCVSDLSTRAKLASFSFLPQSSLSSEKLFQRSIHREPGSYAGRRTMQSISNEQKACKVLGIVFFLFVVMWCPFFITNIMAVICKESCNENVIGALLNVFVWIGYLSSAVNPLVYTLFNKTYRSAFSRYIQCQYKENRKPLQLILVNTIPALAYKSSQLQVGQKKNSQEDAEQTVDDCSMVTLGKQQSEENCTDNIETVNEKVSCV
Chain of 5-hydroxytryptamine receptor 4 (O70528 whole entry): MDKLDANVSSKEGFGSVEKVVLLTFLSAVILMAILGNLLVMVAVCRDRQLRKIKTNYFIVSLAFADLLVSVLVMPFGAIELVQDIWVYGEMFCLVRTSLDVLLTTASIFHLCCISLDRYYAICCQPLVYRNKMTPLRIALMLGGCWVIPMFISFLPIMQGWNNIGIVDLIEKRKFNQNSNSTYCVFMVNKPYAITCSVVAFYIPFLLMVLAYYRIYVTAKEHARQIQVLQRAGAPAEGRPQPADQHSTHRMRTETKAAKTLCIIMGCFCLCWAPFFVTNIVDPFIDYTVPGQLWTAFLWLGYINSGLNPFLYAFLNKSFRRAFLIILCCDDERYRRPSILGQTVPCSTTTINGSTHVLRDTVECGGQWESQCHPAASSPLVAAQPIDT
Chain of D(2) dopamine receptor (P61169 whole entry): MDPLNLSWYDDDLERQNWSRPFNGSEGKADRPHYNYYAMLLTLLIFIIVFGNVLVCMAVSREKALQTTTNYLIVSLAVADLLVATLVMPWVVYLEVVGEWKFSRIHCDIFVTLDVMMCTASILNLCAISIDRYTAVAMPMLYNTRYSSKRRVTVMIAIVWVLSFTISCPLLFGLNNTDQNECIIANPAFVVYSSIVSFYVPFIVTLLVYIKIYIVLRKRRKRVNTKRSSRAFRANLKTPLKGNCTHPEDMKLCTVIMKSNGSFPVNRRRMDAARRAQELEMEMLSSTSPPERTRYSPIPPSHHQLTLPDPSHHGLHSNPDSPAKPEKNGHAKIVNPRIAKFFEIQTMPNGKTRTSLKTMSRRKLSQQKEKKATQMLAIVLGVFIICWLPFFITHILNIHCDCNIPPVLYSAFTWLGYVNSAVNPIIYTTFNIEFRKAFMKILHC

In general, Ki refers to the equilibrium dissociation constant of an inhibitor or competing ligand from its target. As for `c1ccc2c(c1)nc(N1CCNCC1)n2C1CC1`, the inhibition constant (Ki) in assay [1] and in assay [2] was more than 1000 nM throughout.
Take `O=C(OCCN1CCCCC1)c1c[nH]c2ccccc12`: the Ki in assay [3] was 1 nM.
On to `Clc1ccc2c(c1)nc(N1CCNCC1)n2Cc1ccccc1`, for which the Ki in assay [1] and in assay [2] was more than 1000 nM in each case.
As to `Fc1ccc2c(c1)nc(N1CCNCC1)n2Cc1ccccc1`, the Ki in assay [1] and in assay [2] was more than 1000 nM each time.
`COc1cccc2c1nc(N1CCNCC1)n2Cc1ccccc1`: the Ki in assay [1] and in assay [2] was more than 1000 nM throughout.
In the case of `COc1ccc2nc(N3CCNCC3)n(Cc3ccccc3)c2c1`, the Ki in assay [1] and in assay [2] was more than 1000 nM in each case.
For `COc1cccc2nc(N3CCNCC3)n(Cc3ccccc3)c12`, the Ki in assay [1] and in assay [2] was more than 1000 nM throughout.
Consider `CCCn1c(N2CCNCC2)nc2ccccc21`, for which the Ki in assay [1] and in assay [2] was more than 1000 nM in each case.
Turning to `Oc1ccc2nc(N3CCNCC3)n(Cc3ccccc3)c2c1`, the Ki in assay [1] and in assay [2] was more than 1000 nM in each case.
As for `Cc1cc2nc(N3CCNCC3)n(Cc3ccccc3)c2cc1C`, the Ki in assay [1] and in assay [2] was more than 1000 nM each time.
As to `Cc1ccc2c(c1)nc(N1CCNCC1)n2Cc1ccccc1`, the Ki in assay [1] and in assay [2] was more than 1000 nM each time.
The ED50 is the dose at which the effect has come halfway, by size or by number of responders. `Cn1c(N2CCNCC2)nc2ccccc21`: the Ki in assay [1] was more than 1000 nM; in assay [4], 50.1 nM; in assay [3], more than 1000 nM; in assay [2], more than 1000 nM; in assay [6] it was more than 1000 nM. The ED50 in assay [5] worked out at 5.3 µg/kg.
Turning to `CCn1c(N2CCNCC2)nc2ccccc21`, the Ki in assay [1] and in assay [2] was more than 1000 nM throughout.
In the case of `COc1ccc2c(c1)nc(N1CCNCC1)n2Cc1ccccc1`, the Ki in assay [1] and in assay [2] was more than 1000 nM throughout.
Regarding `Oc1ccc2c(c1)nc(N1CCNCC1)n2Cc1ccccc1`, the Ki in assay [1] and in assay [2] was more than 1000 nM throughout.
Take `Clc1cc2nc(N3CCNCC3)n(Cc3ccccc3)c2cc1Cl`: the Ki in assay [1] and in assay [2] was more than 1000 nM in each case.
On to `CN1[C@@H]2CC[C@H]1C[C@@H](OC(=O)c1c[nH]c3ccccc13)C2` [TROPISETRON], for which the affinity in assay [4] corresponds to a Ki of 1.58 nM. This compound also registered an ED50 in assay [5] of 1.7 µg/kg.
With `c1ccc(Cn2c(N3CCNCC3)nc3ccccc32)cc1` [LERISETRON], the Ki in assay [1] and in assay [2] was more than 1000 nM in each case. Moreover, in assay [5], the 50% effect level (ED50) was put at a dose of 2 µg/kg.
